ChEMBL document CHEMBL2046433, “Structure-activity relationships and optimization of 3,5-dichloropyridine derivatives as novel P2X(7) receptor antagonists” (J Med Chem, 2012)

Target: T1, P2X purinoceptor 7 (Homo sapiens, UniProt Q99572)
T1 sequence (Q99572 whole entry): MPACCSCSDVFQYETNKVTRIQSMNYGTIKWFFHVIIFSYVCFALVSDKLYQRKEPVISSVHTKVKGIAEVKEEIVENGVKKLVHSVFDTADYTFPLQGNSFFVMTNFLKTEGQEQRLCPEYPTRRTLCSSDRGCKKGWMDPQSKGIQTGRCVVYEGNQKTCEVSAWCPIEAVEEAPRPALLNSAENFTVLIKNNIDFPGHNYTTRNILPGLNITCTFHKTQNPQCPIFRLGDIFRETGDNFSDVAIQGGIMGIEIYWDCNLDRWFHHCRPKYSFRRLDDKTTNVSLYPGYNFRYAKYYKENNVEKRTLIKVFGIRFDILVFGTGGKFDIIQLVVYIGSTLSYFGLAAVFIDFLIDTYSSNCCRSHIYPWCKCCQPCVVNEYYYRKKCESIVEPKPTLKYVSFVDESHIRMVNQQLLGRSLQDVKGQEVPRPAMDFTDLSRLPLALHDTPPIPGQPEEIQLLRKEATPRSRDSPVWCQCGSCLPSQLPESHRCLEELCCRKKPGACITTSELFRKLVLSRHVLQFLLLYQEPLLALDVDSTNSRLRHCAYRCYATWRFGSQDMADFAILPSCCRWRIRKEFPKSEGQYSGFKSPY
Experiment: Antagonist activity at human P2X7 receptor expressed in HEK293 cells assessed as inhibition of BzATP-induced ethidium bromide uptake after 2 hrs by fluorescence analysis
Type: functional, cell-based
Details: not given

Compound	IC50 [nM]
O=C(NNc1c(Cl)cncc1Cl)C1CCc2ccccc2C1 (racemic)	1100
O=C(CCCCc1ccccc1)NNc1c(Cl)cncc1Cl	1200
CN([C@@H](Cc1ccc(OS(=O)(=O)c2cccc3cnccc23)cc1)C(=O)N1CCN(c2ccccc2)CC1)S(=O)(=O)c1cccc2cnccc12	280
O=C(CCc1cccc2ccccc12)NNc1c(Cl)cncc1Cl	1200
O=C(CCc1ccccc1)NNc1c(Cl)cccc1Cl	1400
COc1ccc(CCC(=O)NNc2c(Cl)cncc2Cl)cc1	1500
O=C(CCC1CCCC1)NNc1c(Cl)cncc1Cl	380
O=C(CCCc1ccccc1)NNc1c(Cl)cncc1Cl	770
O=C(NNc1c(Cl)cncc1Cl)C1Cc2ccccc2C1	4200
O=C(NNc1c(Cl)cncc1Cl)C12CC3CC(CC1C3)C2	1400
O=C(Cc1ccc(Cl)cc1)NNc1c(Cl)cncc1Cl	620
O=C(NNc1c(Cl)cncc1Cl)OCc1ccccc1	370
O=C(NNc1c(Cl)cncc1Cl)C1C2CC3CC(C2)C(Br)C1C3 (configuration not stated)	4.9

The remaining lines, values ahead:

IC50 [nM]	Compound
13	CC12CC3CC(C)(C1)CC(C(=O)NNc1c(Cl)cncc1Cl)(C3)C2
1100	O=C(Cc1ccccc1)NNc1c(Cl)cncc1Cl
730	O=C(CC1CCCCC1)NNc1c(Cl)cncc1Cl
650	O=C(CCc1ccccc1)NNc1c(Cl)cncc1Cl
210	O=C(CC1CC2CCC1C2)NNc1c(Cl)cncc1Cl (configuration not stated)
77	O=C(NNc1c(Cl)cncc1Cl)C1C2CC3CC(C2)CC1C3 (configuration not stated)
1400	Cc1ccc(CCC(=O)NNc2c(Cl)cncc2Cl)cc1
900	O=C(CCc1ccc(F)cc1)NNc1c(Cl)cncc1Cl
2800	O=C(NNc1c(Cl)cncc1Cl)C1CC2CCC1C2 (configuration not stated)
360	O=C(CCCC1CCCCC1)NNc1c(Cl)cncc1Cl
2500	O=C(Cc1ccc(Cl)cc1Cl)NNc1c(Cl)cncc1Cl
950	O=C(CCCCCCc1ccccc1)NNc1c(Cl)cncc1Cl
1100	O=C(CCc1ccc(Cl)cc1)NNc1c(Cl)cncc1Cl
900	Cc1cccc(C)c1NNC(=O)CCc1ccccc1
200	O=C(CC1CCCCCC1)NNc1c(Cl)cncc1Cl
130	O=C(CCC1CCCCC1)NNc1c(Cl)cncc1Cl
340	O=C(CC1C2CC3CC(C2)CC1C3)NNc1c(Cl)cncc1Cl (configuration not stated)
320	O=C(NNc1c(Cl)cncc1Cl)C1Cc2ccccc21 (racemic)
1900	O=C(CCCCCc1ccccc1)NNc1c(Cl)cncc1Cl

Target: T2, P2X purinoceptor 7 (Homo sapiens) (UniProt Q99572)
T2 sequence (whole entry): T1 sequence (Q99572 whole entry)
Experiment: Antagonist activity at human P2X7 receptor expressed in HEK293 cells assessed as inhibition of BzATP-induced ethidium bromide uptake at 20 uM after 2 hrs by fluorescence analysis
Type: functional, cell-based
Details: not given

inhibition [%]	Compound
< 20	O=C(Cc1ccncc1)NNc1c(Cl)cncc1Cl

Target: T3, P2X purinoceptor 1 (Mus musculus) (UniProt P51576)
T3 sequence (whole entry): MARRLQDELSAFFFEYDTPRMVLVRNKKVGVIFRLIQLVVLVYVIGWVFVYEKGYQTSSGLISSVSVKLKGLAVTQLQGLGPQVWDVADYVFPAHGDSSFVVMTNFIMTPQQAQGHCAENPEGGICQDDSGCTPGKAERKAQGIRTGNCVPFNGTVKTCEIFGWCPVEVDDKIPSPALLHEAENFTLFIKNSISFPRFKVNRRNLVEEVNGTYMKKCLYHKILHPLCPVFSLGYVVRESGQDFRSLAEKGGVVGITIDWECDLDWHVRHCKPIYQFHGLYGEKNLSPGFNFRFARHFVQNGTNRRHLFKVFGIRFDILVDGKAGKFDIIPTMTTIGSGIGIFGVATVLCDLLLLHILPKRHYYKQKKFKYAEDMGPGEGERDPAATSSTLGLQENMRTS
Experiment: Antagonist activity at mouse P2X1 receptor expressed in Xenopus oocytes assessed as reduction in ATP-induced ion current at 10 uM
Type: functional, cell-based
Set-up: scale not given: the % may be the effect or the level left
Details: Oocyte
How it was run: (§1)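 Two-electrode voltage clamp on Xenopus oocytes made to express the receptor by microinjection of capped cRNA. Currents were evoked by 2 μM ATP, and the test compound was given at 10 μM. The read-out is the percent reduction of the ATP-induced ion current.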

Activity [%]	Compound
10	CC12CC3CC(C)(C1)CC(C(=O)NNc1c(Cl)cncc1Cl)(C3)C2

Target: T4, P2X purinoceptor 3 (Homo sapiens) (UniProt P56373)
T4 sequence (whole entry): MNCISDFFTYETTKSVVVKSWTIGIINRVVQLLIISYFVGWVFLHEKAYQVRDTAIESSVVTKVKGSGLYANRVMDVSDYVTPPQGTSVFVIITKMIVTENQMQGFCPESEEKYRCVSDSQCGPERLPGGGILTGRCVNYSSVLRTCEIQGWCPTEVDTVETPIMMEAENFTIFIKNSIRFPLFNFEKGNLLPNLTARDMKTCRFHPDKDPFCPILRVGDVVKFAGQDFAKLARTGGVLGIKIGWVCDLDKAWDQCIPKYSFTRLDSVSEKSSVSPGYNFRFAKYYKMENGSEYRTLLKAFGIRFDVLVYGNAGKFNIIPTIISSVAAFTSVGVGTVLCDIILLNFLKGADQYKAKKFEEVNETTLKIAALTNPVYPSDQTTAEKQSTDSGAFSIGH
Experiment: Antagonist activity at human P2X3 receptor expressed in Xenopus oocytes assessed as reduction in ATP-induced ion current at 10 uM
Type: functional, cell-based
Set-up: scale not given: the % may be the effect or the level left
Details: Oocyte
How it was run: as §1

Activity [%]	Compound
10	CC12CC3CC(C)(C1)CC(C(=O)NNc1c(Cl)cncc1Cl)(C3)C2

Target: T2, P2X purinoceptor 7 (Homo sapiens)
Experiment: Antagonist activity at human P2X7 receptor expressed in HEK293 cells assessed as inhibition of BzATP-induced ethidium bromide uptake at 10 uM after 2 hrs by fluorescence analysis
Details: not given

Compound	inhibition [%]
O=C(NNc1c(Cl)cncc1Cl)c1ccccc1	< 20
O=C(CCc1ccccc1)NNc1ccncc1	< 20
O=C(CCc1ccccc1)NNc1cc(Cl)nc(Cl)c1	< 20
O=C(CCc1ccccc1)Nc1c(Cl)cncc1Cl	< 20
O=C(NNc1c(Cl)cncc1Cl)C1CC2C=CC1C2 (configuration not stated)	< 20
CN(Nc1c(Cl)cncc1Cl)C(=O)CCc1ccccc1	< 20
O=C(CCc1ccccc1)NNc1c(F)cccc1F	< 20

The remaining lines, values ahead:

inhibition [%]	Compound
< 20	O=C(CCc1ccccc1)NNc1c(F)cncc1F
< 20	Clc1cncc(Cl)c1NNCCCc1ccccc1
< 20	O=C(/C=C/c1ccccc1)NNc1c(Cl)cncc1Cl
< 20	O=C(Cc1cccc2ccccc12)NNc1c(Cl)cncc1Cl
< 20	O=C(Cc1ccc2ccccc2c1)NNc1c(Cl)cncc1Cl
< 20	O=C(NNc1c(Cl)cncc1Cl)c1cc2ccccc2[nH]1
< 20	O=C(CCc1ccc(O)cc1)NNc1c(Cl)cncc1Cl
< 20	O=C(NCc1ccccc1)NNc1c(Cl)cncc1Cl

Target: T1, P2X purinoceptor 7
Experiment: Antagonist activity at human P2X7 receptor in human THP1 cells assessed as inhibition of BzATP-induced IL-1beta release pretreated for 30 mins before bzATP challenge measured after 30 mins by ELISA
Details: not given

Compound	IC50 [nM]
CN([C@@H](Cc1ccc(OS(=O)(=O)c2cccc3cnccc23)cc1)C(=O)N1CCN(c2ccccc2)CC1)S(=O)(=O)c1cccc2cnccc12	120
O=C(NNc1c(Cl)cncc1Cl)C1C2CC3CC(C2)C(Br)C1C3 (configuration not stated)	1.3

Next, values leading:

IC50 [nM]	Compound
9.2	CC12CC3CC(C)(C1)CC(C(=O)NNc1c(Cl)cncc1Cl)(C3)C2
320	O=C(CCc1ccccc1)NNc1c(Cl)cncc1Cl
130	O=C(NNc1c(Cl)cncc1Cl)C1C2CC3CC(C2)CC1C3 (configuration not stated)
42	O=C(CC1CCCCCC1)NNc1c(Cl)cncc1Cl
56	O=C(CCC1CCCCC1)NNc1c(Cl)cncc1Cl
